Laboratory results: article PMC4091728 (Chembiochem : a European journal of chemical biology, 2014)

What was measured:
[1] = tested on: Trypanosoma cruzi (CA-I/72 trypomastigotes) in mouse C2C12 myoblasts; assay: EC50 in cell-based assay using T. cruzi-infected mouse C2C12 myoblasts; settings: highest concentration 10 μM
TcCYP51 = TcCYP51 (Trypanosoma cruzi, UniProt Q7Z1V1); assay: Binding affinity by UV-vis spectroscopy
Outline: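 Recombinant TcCYP51 at 1 μM in 100 mM potassium phosphate, pH 7.5, with 10% glycerol, at 23°C, in a 1-cm quartz cuvette. Titrated stepwise with test compound from a 100 μM DMSO stock, with equal solvent added to the reference cuvette. The absorbance shift between 425 and 390 nm was fitted to the quadratic tight-binding equation to give KD.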

Sequence of TcCYP51 (Q7Z1V1 whole entry): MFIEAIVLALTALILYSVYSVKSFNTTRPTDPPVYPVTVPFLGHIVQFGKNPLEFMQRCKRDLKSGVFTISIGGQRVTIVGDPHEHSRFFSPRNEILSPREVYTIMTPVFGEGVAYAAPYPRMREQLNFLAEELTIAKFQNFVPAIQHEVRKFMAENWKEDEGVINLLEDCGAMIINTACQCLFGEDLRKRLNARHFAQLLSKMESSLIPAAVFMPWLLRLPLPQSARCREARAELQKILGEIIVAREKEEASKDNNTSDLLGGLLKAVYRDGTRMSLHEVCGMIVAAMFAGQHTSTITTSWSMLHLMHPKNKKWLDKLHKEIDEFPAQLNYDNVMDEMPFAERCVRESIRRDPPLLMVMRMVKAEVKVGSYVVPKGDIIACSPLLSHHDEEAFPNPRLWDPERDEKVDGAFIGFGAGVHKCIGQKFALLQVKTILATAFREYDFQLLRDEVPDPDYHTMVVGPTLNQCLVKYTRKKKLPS

| Structure (SMILES) | Kd (TcCYP51) [nM] | anti-T. cruzi potency in cell culture, in words [1] |
| --- | --- | --- |
| N#Cc1ccc(S(=O)(=O)N2CCN(c3ccc(C(=O)N[C@H](Cc4c[nH]c5ccccc45)C(=O)Nc4ccncc4)c(F)c3)CC2)cc1 [compound 4, (R)-N-(3-(1H-Indol-3-yl)-1-oxo-1-(pyridin-4-ylamino)propan-2-yl)-4-(4-((4-cyanophenyl)sulfonyl)piperazin-1-yl)-2-fluorobenzamide] | 47 ± 19 | – |
| O=C(N[C@H](Cc1c[nH]c2ccccc12)C(=O)Nc1ccncc1)c1ccc(N2CCN(S(=O)(=O)c3ccc(C(F)(F)F)cc3)CC2)cc1F [compound 6, (R)-N-(3-(1H-Indol-3-yl)-1-oxo-1-(pyridin-4-ylamino)propan-2-yl)-2-fluoro-4-(4-((4-(trifluoromethyl)phenyl)sulfonyl)piperazin-1-yl)benzamide] | ≤ 10 | inhibited T. cruzi at the low micromolar concentrations |
| COC(=O)c1sccc1S(=O)(=O)N1CCN(c2ccc(C(=O)N[C@H](Cc3c[nH]c4ccccc34)C(=O)Nc3ccncc3)c(F)c2)CC1 [compound 7, (R)-methyl 3-((4-(4-((3-(1H-Indol-3-yl)-1-oxo-1-(pyridin-4-ylamino)propan-2-yl)carbamoyl)-3-fluorophenyl)piperazin-1-yl)sulfonyl)thiophene-2-carboxylate] | 20 ± 7 | inhibited T. cruzi at the low micromolar concentrations |
| O=C(O)c1ccc(S(=O)(=O)N2CCN(c3ccc(C(=O)N[C@H](Cc4c[nH]c5ccccc45)C(=O)Nc4ccncc4)c(F)c3)CC2)cc1 [compound 8, (R)-4-((4-(4-((3-(1H-Indol-3-yl)-1-oxo-1-(pyridin-4-ylamino)propan-2-yl)carbamoyl)-3-fluorophenyl)piperazin-1-yl)sulfonyl)benzoic acid] | 20 ± 7 | failed to elicit T. cruzi inhibition in cell culture at ≤10 μM |
| O=C(N[C@H](Cc1c[nH]c2ccccc12)C(=O)Nc1ccncc1)c1ccc(N2CCN(S(=O)(=O)c3ccsc3C(=O)O)CC2)cc1F [compound 9, (R)-3-((4-(4-((3-(1H-Indol-3-yl)-1-oxo-1-(pyridin-4-ylamino)propan-2-yl)carbamoyl)-3-fluorophenyl)piperazin-1-yl)sulfonyl)thiophene-2-carboxylic acid] | ≤ 10 | failed to elicit T. cruzi inhibition in cell culture at ≤10 μM |

Second part, led by results:

| Kd (TcCYP51) [nM] | Structure (SMILES) | anti-T. cruzi potency in cell culture, in words [1] |
| --- | --- | --- |
| ≤ 10 | O=C(N[C@H](Cc1c[nH]c2ccccc12)C(=O)Nc1ccncc1)c1ccc(N2CCN(S(=O)(=O)c3cccs3)CC2)cc1F [compound 3, (R)-N-(3-(1H-Indol-3-yl)-1-oxo-1-(pyridin-4-ylamino)propan-2-yl)-2-fluoro-4-(4-(thiophen-2-ylsulfonyl)piperazin-1-yl)benzamide] | sub-nanomolar |
| 15 ± 6 | O=C(N[C@H](Cc1c[nH]c2ccccc12)C(=O)Nc1ccncc1)c1ccc(N2CCN(S(=O)(=O)c3cccnc3)CC2)cc1F [compound 5, (R)-N-(3-(1H-Indol-3-yl)-1-oxo-1-(pyridin-4-ylamino)propan-2-yl)-2-fluoro-4-(4-(pyridin-3-ylsulfonyl)piperazin-1-yl)benzamide] | inhibited T. cruzi at the low micromolar concentrations |
| 25 ± 6 | O=C(N[C@H](Cc1c[nH]c2ccccc12)C(=O)Nc1ccncc1)c1ccc(N2CCN(S(=O)(=O)C3CC3)CC2)cc1F [compound 10, (R)-N-(3-(1H-Indol-3-yl)-1-oxo-1-(pyridin-4-ylamino)propan-2-yl)-4-(4-(cyclopropylsulfonyl)piperazin-1-yl)-2-fluorobenzamide] | failed to elicit T. cruzi inhibition in cell culture at ≤10 μM |
| 19 ± 4 | CS(=O)(=O)N1CCN(c2ccc(C(=O)N[C@H](Cc3c[nH]c4ccccc34)C(=O)Nc3ccncc3)c(F)c2)CC1 [compound 11, (R)-N-(3-(1H-Indol-3-yl)-1-oxo-1-(pyridin-4-ylamino)propan-2-yl)-2-fluoro-4-(4-(methylsulfonyl)piperazin-1-yl)benzamide] | failed to elicit T. cruzi inhibition in cell culture at ≤10 μM |
